In the library only some 3.7% were active in any assay of this set; here they are far more common.
KCNK3 block: human KCNK3 channel inhibition, primary screen; O14649; CHO-KCNK3 thallium flux, FluxOR fluorescence; active compounds read low; B-score at 10 µM; 340,000 compounds, 0.84% hits; AID 602410;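 active = B-score under library mean minus 4 SD, starting fluorescence ratio at most library mean plus 5 SD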;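 note: more negative B-score means stronger inhibition of thallium flux through KCNK3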
KCNQ1 block: human KCNQ1 channel inhibition; P51787; CHO-K1 KCNQ1, FluxOR thallium flux fluorescence; active compounds read high; B-score at 10 µM; 310,000 compounds, 1.3% hits; AID 2642;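 active = compounds whose thallium flux B-score, printed positive for inhibition, exceeds three library SD while starting fluorescence stays within three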;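 note: channel opened by potassium depolarization with thallium stimulus after 20 min compound exposure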
KCNQ1 act: human KCNQ1 channel potentiation or activation | CHO-K1 KCNQ1, thallium flux FluxOR fluorescence; active compounds read high | B-score at 10 µM | 310,000 compounds, 0.35% hits;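 active = fluorescence ratio B-score, a plate-corrected score, at least three library SD, with initial intensity B-score within 5 SD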
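Assay system: stable KCNQ1 CHO-K1 line; medium: assay buffer, equal DMSO in all wells; timing: 90 min dye loading and 20 min compound exposure, both at room temperature; technique: kinetic FluxOR thallium fluorescence, 10-s 1-Hz baseline, 110-s post-stimulus read; read-out basis: B score of baseline-normalized fluorescence ratio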
KCNK9 inh: human KCNK9 channel inhibition | B-score at 10 µM | HEK293 KCNK9, FluxOR thallium flux fluorescence; active compounds read low | 310,000 compounds, 1.2% hits | Q9NPC2;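 active = ratio B-score over 3 SD below the library mean, with starting fluorescence within 5 SD of its mean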;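 note: negative B-score means less thallium flux so channel inhibition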
hERG rescue: hERG (human) protection from proarrhythmic block; AID 1511; activation (rescue from dofetilide block), less the hit threshold, % at 10 µM; CHO-hERG, FluxOR thallium flux, dofetilide IC70 present; 310,000 compounds, 0.51% hits; Q12809;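 active = activation above the mean of controls blocked by dofetilide plus 5 SD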;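 note: thallium influx through hERG after potassium depolarization seen as dye fluorescence rise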
Kir21 block: Kir2.1 (mouse) channel inhibition; P35561; HEK293-Kir2.1, FluxOR thallium flux fluorescence; active compounds read low; B-score at 10 µM; 310,000 compounds, 0.85% hits;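 active = fluorescence ratio B-score at or below minus 3 SD of library scores, with starting-brightness B-score within 2 SD, cut at about -4.2 in these data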;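 note: channel flux triggered by added potassium and thallium sulfate stimulus; B-score of peak minus minimum fluorescence over baseline after thallium stimulus; more negative B-score means stronger Kir2.1 block with less thallium influx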
Target sequence (P35561 whole entry, looked up): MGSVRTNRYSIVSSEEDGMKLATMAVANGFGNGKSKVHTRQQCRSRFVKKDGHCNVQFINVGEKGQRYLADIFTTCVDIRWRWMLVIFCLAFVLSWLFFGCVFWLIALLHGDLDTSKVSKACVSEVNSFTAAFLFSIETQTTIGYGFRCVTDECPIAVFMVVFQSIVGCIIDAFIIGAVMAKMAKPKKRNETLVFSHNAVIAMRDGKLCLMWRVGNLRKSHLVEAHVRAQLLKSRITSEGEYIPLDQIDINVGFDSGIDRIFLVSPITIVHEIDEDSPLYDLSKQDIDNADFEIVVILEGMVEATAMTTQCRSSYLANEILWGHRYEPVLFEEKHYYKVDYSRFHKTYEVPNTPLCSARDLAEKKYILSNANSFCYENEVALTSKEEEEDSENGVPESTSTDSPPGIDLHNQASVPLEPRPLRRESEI
The depositor's hits bear a star; i = inactive; x = no result given.

SMILES	KCNK3 block	KCNQ1 block	KCNQ1 act	KCNK9 inh	hERG rescue	Kir21 block
COc1ccc(Br)cc1/C=C/C(=O)OCC(=O)NCCc1ccc(S(N)(=O)=O)cc1	i	x	x	x	x	x
O=c1c(O)c(-c2ccc3c(c2)OCO3)oc2ccccc12	i	i	33*	i	9.4*	-0.35
CCCCCc1ccc(-c2ccc(/C=C/C(=O)O)cc2)nc1	i	i	i	i	-3	-0.04
Cc1cccc(NC(=O)c2cccc(NC(=O)Cc3cccs3)c2)c1	i	i	i	-6.9*	-9	0
CC(=O)N(Cc1ccccc1)c1c(N)nc(N)[nH]c1=O	i	i	i	i	-4	-0.26
O=C(NC1CCN(Cc2ccccc2)C1)c1cc(COc2ccc(F)cc2F)on1 (stereo unspecified)	i	i	i	i	-10	-4.4*
COc1ccc(NC2CCCN(C(=O)c3cc4ncccn4n3)C2)cc1 (stereo unspecified)	i	i	i	i	-3	-0.67
CCNC(=S)N/N=C1\C(=O)c2cccc3cccc1c23	i	i	9*	i	7.9*	1.5
O=S(=O)(c1ccc(SCc2ccc(Br)cc2)nc1)N1CCCCC1	-10*	x	x	x	x	x
COC(=O)COc1ccc(S(=O)(=O)NCc2ccccn2)cc1	i	i	i	i	-5	1.3
CC1CCN(c2ccc(NC(=S)NC(=O)c3ccco3)cc2)CC1	i	i	i	i	-2	0.01
Cc1ccccc1/C=C/C(=O)c1ccc([N+](=O)[O-])o1	x	7*	i	i	-11	-1.9
CCCc1cc2c(cc1NC(=O)c1ccc(C(C)(C)C)cc1)OCO2	i	i	i	-7.7*	-6	1.3
C/C=C(/C)C(=O)O[C@@H]1c2c(ccc3ccc(=O)oc23)OC(C)(C)[C@@H]1OC(=O)/C(C)=C\C	i	i	i	-7.4*	-6	0.43
CCOc1cccc(C(=O)Nc2ccc3oc(Cc4ccc(Cl)cc4)nc3c2)c1	i	6*	i	i	-9	-0.65
CCOc1ccc(CC(=O)OCn2nnc3ccccc3c2=O)cc1	i	i	i	i	-12	0.46
CCOC(=O)/C=C1/N(C)c2ccccc2C1(C)C	i	i	i	i	-10	-1.2
CCN1C(=O)/C(=C/N(C(C)=O)c2ccccc2)N(c2ccccc2)C1=S	i	i	i	i	-4	-4.5*
CCN(CC)CCCN=C1N[C@@H](c2cccc(C(F)(F)F)c2)C(C(=O)OC)=C(C)N1CC	i	x	x	x	x	x
COc1ccc(C=NNC(=O)c2ccccc2OCc2ccc(F)cc2)c(OC)c1	-9.9*	x	x	x	x	x
COc1ccc(N(C)C(=O)c2ccc3nc(-c4ccccc4)c(-c4ccccc4)nc3c2)cc1	i	9*	i	-7.4*	-10	-1
Cc1cc(/C=C2/C(=N)N3C(=NC2=O)SN=C3S(C)(=O)=O)c(C)n1-c1ccccc1F	i	i	i	i	-17	0.09
O=c1[nH]c(/C(=N\O)c2ccccc2)no1	i	i	i	-7.2*	-9	-3.7
Cc1ccc(SCC(=O)NC(=O)c2ccccc2Br)c(C)c1	i	x	x	x	x	x
CCOc1ncnc2c1oc1nc(CC(C)C)c3c(c12)CC(C)(C)OC3	i	i	i	i	-15	0.18
SMILES	KCNK3 block	KCNQ1 block	KCNQ1 act	KCNK9 inh	hERG rescue	Kir21 block
Cc1ccc(NC(=O)N2CCCC(C(=O)O)C2)cc1 (stereo unspecified)	i	i	i	i	-12	-2.2
Cc1ccc(C(=O)NC(=S)N2CCN(c3cc(C)ccc3C)CC2)cc1	i	i	i	i	7.7*	0.05
COc1ccc(/C(N)=N/OC(=O)c2ccc3c(c2)OCO3)cc1OC	i	i	i	i	5.9*	1.5
CCOC(=O)c1cc(C(=O)OCC)c2cc(Br)ccc2n1	i	i	i	i	-11	-0.53
CC(CCc1ccccc1)NC(=O)c1ccc(NC(=O)c2cccc(Br)c2)cc1 (stereo unspecified)	i	i	i	-7.4*	-2	1.2
Cc1ccc(CN2CCCN(Cc3ccc(F)cc3Cl)S2(=O)=O)cc1	i	i	i	i	-5	0.96
O=C(COC(=O)C12CC3CC(CC(C3)C1)C2)NCCCc1ccccc1	i	i	23*	i	-5	-0.65
Cc1ccc(Cc2c[nH]c(=S)s2)cc1	i	i	38*	i	27*	1
Cc1csc(=O)n1CC(=O)Nc1ccc(C(C)C)cc1	i	x	x	x	x	x
CCCCCCCCN1[C@@H](CC(C)=O)c2cc(C(F)(F)F)ccc2S1(=O)=O	i	i	56*	i	-14	1.9
Cc1cc(C)c2nc(NC(=O)c3cc(C)on3)sc2c1	i	i	24*	i	-1	0.72
C/C(N)=C(/C#N)C(=O)CSc1nc2ccccc2c(=O)n1Cc1ccc(F)cc1	i	i	8*	i	-5	0
Cc1ccc(S(=O)(=O)NN2C(=O)/C(=C/c3ccc(C(=O)O)cc3)SC2=S)cc1	i	i	i	i	-5	1.6
Cn1cccc1/C=N/n1c(-c2ccc(C(C)(C)C)cc2)n[nH]c1=S	i	i	i	-7.7*	-4	-2
CC(C)(C)C(=O)c1no[n+]([O-])c1/C(=N/O)C(C)(C)C	i	6*	i	i	-10	-1.3
O=C(Nc1ccc(Cl)c([N+](=O)[O-])c1)Nc1nc2ccccc2s1	x	9*	i	i	-9	0.39
Cc1cccc(NC(=O)/C(C#N)=C\c2ccc(C(=O)O)cc2)c1	i	i	i	i	-9	0.76
Cn1ncc2c(N3CCC(Cc4ccccc4)CC3)ncnc21	i	i	i	i	-13	0.61
O=C(NC(=S)Nc1ccc(N2CCOCC2)cc1)c1cccs1	i	i	i	i	0	-0.53
CCCn1c(C(C)Nc2nc(C)cs2)nc2cc(Cl)c(Cl)cc21 (stereo unspecified)	i	i	i	i	-14	-0.41
Cc1ccc(NCC(=O)Nc2ccc(Br)cc2)cc1C	i	i	i	i	-5	0.12
CCOC(=O)c1cc(-c2ccccc2)sc1NC(=O)C(C)Sc1nnc(C)s1 (stereo unspecified)	i	i	i	-7*	-9	-1
